The text below walks through data of the EternaBench riboswitch data.

In the data set the test system is MS2 coat protein. Put plainly: apparent Kd, MS2 coat protein; higher = weaker binding; RNA-MaP array; FMN 200 µM where present. A digest of the protocol:
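Green signal from SNAP-549-labelled MS2 coat protein was normalised to red-channel RNA signal and to the median Fmax of control clusters. The protein was titrated from 0.7 or 1.5 nM, doubling to 3 µM, without and then with constant ligand, over designs transcribed by stalled E. coli RNA polymerase on Illumina sequencing-chip clusters, in 100 mM Tris-HCl pH 7.5, 80 mM KCl, 4 mM MgCl2, BSA, DTT, yeast tRNA and Tween-20. The apparent Kd is the median of filtered per-cluster binding-curve fits.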

Setting [1] is: designed as: OFF switch for flavin mononucleotide, no ligand.
The mark [2] stands for this setting: ligand present: flavin mononucleotide, designed as: OFF switch for flavin mononucleotide.
Where [3] appears, read: designed as: ON switch for flavin mononucleotide, no ligand.
[4] abbreviates: ligand present: flavin mononucleotide, designed as: ON switch for flavin mononucleotide.

A word on the apparent Kd: it is the concentration giving half-maximal binding under the conditions of the assay. As to “AGGUGACAUGAGGAUCACCCAUGUCAGGAUAUAUACACUGGCGACGUGACGUCGGCAGAUAGAAGGGACAAAGU”, the “apparent Kd” value by setting is: under setting [1], 17.2 nM; under setting [2], 20 nM.

On to “UAACGCGCAUGCAAGGAUAUGUGCAGAGCUACAUGAGGAUCACCCAUGUGGUUAUGCUAUUGAAAACAGAAGGUGCCCUCGCUCA”, for which the “apparent Kd” value is, setting by setting: under setting [3], 25.8 nM; under setting [4], 24.3 nM.

In the case of “UUACAGCAAGGAUAUACGGGCUGUGCUUUUCAUUUCUUACAACAUGAGGAUCACCCAUGUAGAAGGUGCAACUU”, the “apparent Kd” value under setting [1] came out at 34.8 nM and the “apparent Kd” value under setting [2] was found to be 63.3 nM.

As to “UUGAAUCGAAACAUGAGGAUCACCCAUGUGUCGUAGGUAGCAUAGGAUAUGUACAUACUGUUGGGAUAGAAGGAUGAUGAUGCU”, the “apparent Kd” value amounted to 8.62 nM under setting [3] and 7.47 nM under setting [4].

Turning to “ACCAUUUACUAAUUUUCUAUACAUGAGGAUCACCCAUGUUUUGAGGAUAUCAGCGUGAAACACGCUGAGAAGGCAAAACAUUCG”, the “apparent Kd” value runs as follows: under setting [1], 142 nM; under setting [2], 387 nM.

On to “AGACUCUCUGGAGGAUAUCAUAGUCGUUGACUAUGAGAAGGUUAGCUAUCUUACAUGAGGAUCACCCAUGUGAUCUCUCUCGAG”, for which the “apparent Kd” value was determined as 18.1 nM under setting [1] and 14.6 nM under setting [2].

Consider “GUAUUAUAGAUCCAUUUAUUCAACAUGAGGAUCACCCAUGUGCAGGAUAUCGUGUGUUUUAUAUUCGAGAAGGGCAAAUUCAUU”, for which the “apparent Kd” value was 28.9 nM under setting [1] and 81.8 nM under setting [2].

On to “UGUCGGAGCAGAGGAUAUUACAUGAGGAUCACCCAUGUAUGAACCACUAGCUGGAAACAGCAAUGUAAGAAGGCUGCUCCGACA”, for which the “apparent Kd” value turned out to be 7.43 nM under setting [1] and 51.8 nM under setting [2].

Take “UAUAUAUAGUAAGGAUAUGUAUAUAUUUUACAAACAGAAGGUACUGACAUGAGGAUCACCCAUGUUUUAGUGUGGGCAUGUAGA”: the “apparent Kd” value runs as follows: under setting [1], 57.8 nM; under setting [2], 60 nM.

Consider “UACCUGAGGCAAAGCUUUAGGUAUACAUGAGGAUCACCCAUGUAGGAUAUGGUAGGCUUUGCCUACCAGAAGGACAUGUUAAUU”, for which the “apparent Kd” value was determined as 19.7 nM under setting [1] and 55.3 nM under setting [2].

For the sequence “UGGUACUAGGGAGGAUAUGGGAAGUUACAUGAGGAUCACCCAUGUUUAAGAAUGCCGAGAGGCAACUAGAAGGCCCUAGUACCU”, the “apparent Kd” value is 31.6 nM under setting [3] and 6.24 nM under setting [4].

On to “AUUUAGUGCGAGAAGGCGUGGUCACAUGAGGAUCACCCAUGUCAGUACACGAGGAUAUCGAUCCGCUAUGUAAAUAUAUGCGGC”, for which the “apparent Kd” value under setting [3] amounted to 78 nM and the “apparent Kd” value under setting [4] was 7.51 nM.

Regarding “GUGAAGUAAGGAUAUAGUGGAAAAGAUAAGGUAUGAGAGUUCUAGAAGGUACAUGAGGAUCACCCAUGUUAGGG”, the “apparent Kd” value runs as follows: under setting [1], 301 nM; under setting [2], 186 nM.

Take “GCUGGGUCAGGAUAUACGAGAUCGAAAGAUCGAAGAUCCGUACAUGAGGAUCACCCAUGUAGAAGGGACUGGGC”: the “apparent Kd” value by setting is: under setting [1], 21.4 nM; under setting [2], 44.7 nM.

For the sequence “UUGGGUCGGGAGGAUAUUCGGGCCCAAGGGCUUGGAGAAGGCUCGACAUGAGGAUCACCCAUGUAAGUGUACUU”, the “apparent Kd” value by setting is: under setting [1], 26.4 nM; under setting [2], 73.3 nM.

In the case of “CGCACUUAUAGAGGAUAUGUUGUACAUGAGGAUCACCCAUGUGUUUUUGUAUCAAUAUUAGUGAAACAGAAGGCUAUUUGUGCG”, the “apparent Kd” value turned out to be 5.76 nM under setting [1] and 4.96 nM under setting [2].

Take “GCGAUUUUUAGAUUUUAAUAAUUUACAGAAGGUGAUAUACUUACAUGAGGAUCACCCAUGUUAUUCAAGGAUAUGUAGAUACUC”: the “apparent Kd” value was 308 nM under setting [3] and 31 nM under setting [4].

Consider “UAAUAAAGCAGUGUAUUAAGAUCACAUGAGGAUCACCCAUGUAAGGAUAUGAGCAGAAAAUCUGCUCAGAAGGUACGAACACUG”, for which the “apparent Kd” value runs as follows: under setting [1], 9.51 nM; under setting [2], 32.4 nM.

As to “ACUGUUUGAUUCCUCUUAUACAUGAGGAUCACCCAUGUUAUCGAGGAUAUGCAUUAGAGUGUUUAGCAGAAGGCGAUGUAGUUG”, the “apparent Kd” value by setting is: under setting [1], 7.56 nM; under setting [2], 19.1 nM.

On to “GUCUUUUUACAGAAGGUGUUUAACAUGAGGAUCACCCAUGUAUAUAUGGUUAAAUUUGAUAAUAACAAGGAUAUGUACUAAUCA”, for which the “apparent Kd” value under setting [3] stood at 53.4 nM and the “apparent Kd” value under setting [4] is 46.4 nM.

On to “GAAGCACACAUUAACAUGAGGAUCACCCAUGUCAAAAGACGUGAGGAUAUGGAUCUGAAGAAGAUCCAGAAGGCACUGUGCUAA”, for which the “apparent Kd” value is, setting by setting: under setting [3], 8.83 nM; under setting [4], 6 nM.

For the sequence “UGAAAUCAUGUAGGAUAUGCAUGGCGAAGCUACGCAGAAGGACAUGAGGAUCACCCAUGUUCUAGCUACCGAGUUCGGUGGCAA”, the “apparent Kd” value is, setting by setting: under setting [1], 21.3 nM; under setting [2], 127 nM.

For “GAAAAGGUAGGAUAUACGAAAAAAAAGGGUAGAAAAAAAGCACAUGAGGAUCACCCAUGUAGAAGGACCAAAAG”, the “apparent Kd” value stood at 36.7 nM under setting [1] and 132 nM under setting [2].

With “CCCUGAGAUUGGUUAAUUGGCUGAUAGGAUAUCCUCGGACAUGAGGAUCACCCAUGUUAACUAUUGGAGAAGGGUCAGCGAAAG”, the “apparent Kd” value under setting [3] was found to be 607 nM and the “apparent Kd” value under setting [4] came to 90.2 nM.

For “UGAUAGGACAGAGGAUAUACGGAUAGGAUCUACUAUCUUCCUCAAAUAACAUGAGGAUCACCCAUGUAGAAGGCUGUCCUAUCU”, the “apparent Kd” value reads like this: under setting [1], 126 nM; under setting [2], 887 nM.

As for “GUCUCAGCUGAGGAUAUUAUCUGGCUCGACCGAUAAGAAGGCAGUACAUGAGGAUCACCCAUGUGGUUCGUUCG”, the “apparent Kd” value under setting [1] turned out to be 37.6 nM and the “apparent Kd” value under setting [2] was 84.9 nM.

Consider “GUUGCUUAUGAGAAGGCGAUCAUGAAACAUGAUCGAGGAUAUCAUGUAAACAUGAGGAUCACCCAUGUAUGGGUAUUAUGCAGC”, for which the “apparent Kd” value is, setting by setting: under setting [3], 320 nM; under setting [4], 69.3 nM.

For “UUGGUCGUCGUAGGAUAUGUAGGAUAUUCCUACAUGAGGAUCACCCAUGUUGACAUGGAAGAAGGACAGAAGGACGAUGUCCAU”, the “apparent Kd” value under setting [3] stood at 447 nM and the “apparent Kd” value under setting [4] was 5.71 nM.

In the case of “AUUUAUGGCCAGAAGGACAUGAGGAUCACCCAUGUAGGAUAUGGACGAUUUUGCCCGGCGGUUCGUUUAGGAAGCACCGGUGGU”, the “apparent Kd” value is, setting by setting: under setting [3], 11.5 nM; under setting [4], 7.11 nM.

As for “GGAUGACAAAGUCAUCCAUAACGAACAUGAGGAUCACCCAUGUAGGAUAUGCUUCUCAAAGAGAAGCAGAAGGACAUGUGCCUU”, the “apparent Kd” value is 36.7 nM under setting [1] and 258 nM under setting [2].

Take “UGAUCGAGAGAUCUUAGAUUCUGGUAGGAUAUACAUUUAAAACGCUUUACAUGAGGAUCACCCAUGUAGAAGGACUAGAGUCUA”: the “apparent Kd” value reads like this: under setting [1], 6.68 nM; under setting [2], 7.5 nM.

For the sequence “UAUAUAAUUAAGAGCUGGUCCAAAACAUGAGGAUCACCCAUGUAGGAUAUCAGCACGAUAAGUGCUGAGAAGGACAUCCAGCUC”, the “apparent Kd” value is, setting by setting: under setting [1], 18.5 nM; under setting [2], 16.4 nM.

As to “GUGCUCGUGUAAGGAUAUGCAGCCGUUUCGGCUGCAGAAGGUACUAUAAUACAUGAGGAUCACCCAUGUCUCUAUUGUUUGGUG”, the “apparent Kd” value under setting [3] is 120 nM and the “apparent Kd” value under setting [4] was 153 nM.

For the sequence “GAACGUGACAUGAGGAUCACCCAUGUUGCCUUGGCCAGGUCGUAGGAUAUCCUGAUGAUUAAUUUGGAGAAGGGCGACUGGGAG”, the “apparent Kd” value worked out at 36.1 nM under setting [3] and 15.3 nM under setting [4].

Consider “CAGCUGAAAGUCAGGAUAUCUAGAGCUGCGGCUCUAGAGAAGGGACAUGAGGAUCACCCAUGUCACUCCAGCUG”, for which the “apparent Kd” value runs as follows: under setting [1], 16.4 nM; under setting [2], 18.3 nM.

“AUGAAGAGGCAAGGAUAUCGAGUGCUGGGCCUAUACAUGAGGAUCACCCAUGUCCUGGCAGGACGUGAGAAGGUGUAUCUAAUA”: the “apparent Kd” value by setting is: under setting [3], 217 nM; under setting [4], 343 nM.

Regarding “UACACGGUAGGAUAUACGUAGAUGCAGGUUCGUGUGGUGCUACAUGAGGAUCACCCAUGUAGAAGGACCAACGU”, the “apparent Kd” value under setting [1] was found to be 15.7 nM and the “apparent Kd” value under setting [2] came out at 15.2 nM.

For the sequence “AAUGGGCACCAGAAGGACAUGAGGAUCACCCAUGUAGGAUAUGGGCGUUGAAGAUGUCGGAACGAGUUGCUGGAAAGAUAUGGA”, the “apparent Kd” value reads like this: under setting [3], 194 nM; under setting [4], 20.6 nM.

With “GAGCUUGAUGAGAAGGGUUACAUGAGGAUCACCCAUGUCGACCUUGGCGUAACAGGAUAUCAUCGGGCUCUGUGCGUUGACACA”, the “apparent Kd” value runs as follows: under setting [1], 27 nM; under setting [2], 121 nM.

“AAAUCAGUAGGAUAUACGAUUUUAUACUAGAUAGAGGAACCACAUGAGGAUCACCCAUGUAGAAGGACUAGAUA”: the “apparent Kd” value runs as follows: under setting [1], 14.6 nM; under setting [2], 14.9 nM.

For the sequence “GGGUUGUGAGGAUAUUAGUUGUACGUCAAUAGACGUAUGGGUGAGAAGGCACAUGAGGAUCACCCAUGUUCCUG”, the “apparent Kd” value under setting [2] came out at 126 nM.

In the case of “CUAUUACGAGGAUAUGAUUUAAAUAACAUGAGGAUCACCCAUGUUUUUACGUUAUUUUAUUUAGAAGGCGUAUAGU”, the “apparent Kd” value runs as follows: under setting [1], 41.8 nM; under setting [2], 31 nM.

For “CUGAGGUCAGGAUAUGCAUGGCGGGACUUGCGUCGUGGCGUGGAGAAGGGACAUGAGGAUCACCCAUGUGGAGG”, the “apparent Kd” value under setting [1] was 117 nM and the “apparent Kd” value under setting [2] came out at 99.8 nM.

“CAGUAUUGAGGAUAUACAUGAGGAUCACCCAUGUGUUCCAGCUAGGAAACUAGCAAAAGUAGAAGGCAGUACUG”: the “apparent Kd” value under setting [1] came to 21.6 nM and the “apparent Kd” value under setting [2] was found to be 186 nM.

Turning to “AAUUUACAGCUAGGAUAUACAUGAGGAUCACCCAUGUAAUCAUAGGAUGUUAUCAUUGUAUGAGUGUAGAAGGAGCAAAUAAGA”, the “apparent Kd” value by setting is: under setting [1], 6.73 nM; under setting [2], 6.74 nM.

Regarding “AUCCGGCGUGUAGGAUAUGGAAAAAAUUAGGAUCCAGAAGGACAUGAGGAUCACCCAUGUACAUGUAAACAGUCAUCACCGGAA”, the “apparent Kd” value is, setting by setting: under setting [1], 33.5 nM; under setting [2], 51.7 nM.

Consider “CGAUCGGAAGGAUAUACACCUCACGUCAAACGGACAACCGGACAUGAGGAUCACCCAUGUAGAAGGUCCAAAAU”, for which the “apparent Kd” value by setting is: under setting [1], 72.6 nM; under setting [2], 238 nM.

For “AAAUACAGAGGAUAUGUACGAAUUGACAUGAGGAUCACCCAUGUGACUUCGUGCACUUUGACAGAAGGCUGGGAAU”, the “apparent Kd” value runs as follows: under setting [1], 16.8 nM; under setting [2], 32.7 nM.
